Data reported in ChEMBL document CHEMBL1159127 (Bioorg Med Chem, 2010).
Converted amounts (≈) assume the structure as drawn.

Legend:
[1] = Aqueous solubility in phosphate buffer at pH 7.4; format: physicochemical
In short: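 Thermodynamic solubility by the Avdeef–Testa approach. About 1 mg of ground compound went into 1.0 mL of 1/15 M phosphate buffer (pH 7.4) […], shaken 48 h at 25 °C, then filtered (0.22 µm). Filtrate was diluted in DMF and quantified by reversed-phase HPLC-UV (263–288 nm) against a calibration curve.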

[2] = system: MCF7; assay: Toxicity in human MCF7 cells assessed as effect on cell viability after 24 hrs; format: cell-based; details: mcf7, 24 h
In short: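 Same MCF-7 plating and 24 h compound exposure as the EROD assay. Medium was then removed, cells were detached with 0.25% trypsin/EDTA and counted.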

[3] = Thermodynamic aqueous solubility in equal volume of ethyl alcohol and 1/15M phosphate buffer at pH 7.4; format: physicochemical; details: 1:1 (v/v) ethyl alcohol / 1/15 M phosphate buffer
In short: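 About 1 mg solid ground in agate mortar, suspended in 1.0 mL of a 1:1 mix of 1/15 M phosphate buffer (pH 7.4) and EtOH, shaken 48 h at 25 °C. Filtered (0.22 µm), filtrate diluted in DMF, quantified by reversed-phase C18 HPLC with UV at 263–288 nm against a calibration curve, corrected for dilution.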

[4] = target: T1, Aryl hydrocarbon receptor (Homo sapiens, UniProt P35869); assay: Agonist activity at aryl hydrocarbon receptor in human MCF7 cells after 24 hrs CYP1A1-dependent EROD assay; format: functional, cell-based
T1 sequence (P35869 whole entry): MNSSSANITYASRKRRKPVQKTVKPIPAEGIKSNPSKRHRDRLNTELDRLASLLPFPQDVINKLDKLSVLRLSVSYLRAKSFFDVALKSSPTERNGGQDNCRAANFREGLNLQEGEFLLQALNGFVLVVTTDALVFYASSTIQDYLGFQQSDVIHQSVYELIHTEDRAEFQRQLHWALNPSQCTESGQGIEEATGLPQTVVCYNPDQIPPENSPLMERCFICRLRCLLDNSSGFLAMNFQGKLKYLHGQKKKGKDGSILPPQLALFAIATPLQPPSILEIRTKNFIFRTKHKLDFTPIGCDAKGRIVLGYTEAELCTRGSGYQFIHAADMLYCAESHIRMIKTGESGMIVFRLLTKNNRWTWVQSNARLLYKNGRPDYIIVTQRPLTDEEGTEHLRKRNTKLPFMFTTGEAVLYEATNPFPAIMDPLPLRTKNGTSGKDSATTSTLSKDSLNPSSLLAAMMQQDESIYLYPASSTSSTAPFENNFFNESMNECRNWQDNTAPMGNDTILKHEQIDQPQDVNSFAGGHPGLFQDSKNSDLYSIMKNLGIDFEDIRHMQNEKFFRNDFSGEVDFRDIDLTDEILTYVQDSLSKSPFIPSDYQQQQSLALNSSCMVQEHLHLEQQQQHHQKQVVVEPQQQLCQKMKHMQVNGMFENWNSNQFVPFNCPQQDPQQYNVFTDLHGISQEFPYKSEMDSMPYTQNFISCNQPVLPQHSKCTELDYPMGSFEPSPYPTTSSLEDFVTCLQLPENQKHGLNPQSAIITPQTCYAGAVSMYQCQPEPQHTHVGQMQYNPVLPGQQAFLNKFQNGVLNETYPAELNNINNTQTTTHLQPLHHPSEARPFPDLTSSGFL
In short: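 MCF-7 cells in high-glucose D-MEM with 10% FBS, plated at 5×10^5 cells/mL, settled 4.5 h at 37 °C, then exposed to compound (3% DMSO in added portion) for 24 h. Washed cells were given ethoxyresorufin, dicoumarol and NADPH in PBS for 150 min at 37 °C. Triplicate; EC50 derived.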

[5] = phosphate buffer, read-out: solubility

SMILES	solubility ([1]; buffer) [µg/mL]	Activity [2]	solubility thermodynamic [3] [µg/mL]	EC50 [4] [nM]	solubility [1, 5] [µg/mL]
O=C(NC[C@H](NS(=O)(=O)c1ccccc1)C(=O)O)c1ccc(N2CCC[C@H](N=C3NCCCN3)C2)cc1	3.5 (≈ 6.62 µM)	–	–	–	–
O=c1cc(-c2ccccc2F)oc2ccc3ccccc3c12	–	Non-toxic	153 (≈ 527 µM)	330	–
Cc1ccccc1-c1cc(=O)c2c(ccc3ccccc32)o1	–	Non-toxic	262 (≈ 915 µM)	> 10000	–
O=C(NC[C@H](NS(=O)(=O)c1ccccc1)C(=O)O)c1ccc(N2CCC(NC3=NCCCN3)CC2)c(F)c1	0.6 (≈ 1.1 µM)	–	–	–	–
O=c1cc(-c2ccccn2)oc2ccc3ccccc3c12	–	Non-toxic	299 (≈ 1090 µM)	450	–
O=C(NC[C@H](NS(=O)(=O)c1ccccc1)C(=O)O)c1ccc(N2CCC(NC3=NCCCN3)CC2)cc1	–	–	–	–	< 0.1
COc1ccccc1-c1cc(=O)c2c(ccc3ccccc32)o1	–	Non-toxic	45.8 (≈ 151 µM)	270	–
O=c1cc(-c2ccccc2)oc2ccc3ccccc3c12 [BETA-NAPHTHOFLAVONE]	–	Non-toxic	84.6 (≈ 311 µM)	–	< 0.15
O=c1cc(-c2c(F)cccc2F)oc2ccc3ccccc3c12	–	Non-toxic	248 (≈ 804 µM)	200	–
Cc1cccc(C)c1-c1cc(=O)c2c(ccc3ccccc32)o1	–	Non-toxic	1270 (≈ 4230 µM)	> 10000	–
